Measured values as given in ChEMBL document CHEMBL4680134, “Structural optimization of natural product nordihydroguaretic acid to discover novel analogues as AcrB inhibitors” (Eur J Med Chem, 2020).

Columns and labels:
[1] = Growth inhibition of Escherichia coli BW25113 expressing AcrB at 512 ug/ml after 18 hrs by broth microdilution assay; conditions: dose 512 µg/ml
Method in brief: (§1)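 MIC determined by 96-well broth microdilution in E. coli BW25113 expressing AcrB ((+)AcrB) and an isogenic acrB-deleted strain ((-)AcrB). Used to set the compound concentrations for synergy testing that produce no direct antibacterial effect.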

[2] = Growth inhibition of Escherichia coli harboring AcrB deletion mutant at 64 ug/ml after 18 hrs by broth microdilution assay; conditions: dose 64 µg/ml; method in brief: as §1

## Oc1ccc(CCCCc2ccccn2)cc1O
[1]
  growth inhibition (GI): Non-Toxic
[2]
  growth inhibition (GI): Non-Toxic

## Oc1ccc(CCCCc2ccc(O)c(O)c2)cc1
[1]
  growth inhibition (GI): Non-Toxic
[2]
  growth inhibition (GI): Non-Toxic

## Oc1ccc2cc(CCCCc3ccc(O)c(O)c3)ccc2c1
[1]
  growth inhibition (GI): Non-Toxic
[2]
  growth inhibition (GI): Non-Toxic

## CC(C)(C)c1ccc(CCCCc2ccc(O)c(O)c2)cc1
[1]
  growth inhibition (GI): Non-Toxic
[2]
  growth inhibition (GI): Non-Toxic

## Oc1ccc(CCCC(c2ccccc2)c2ccccc2)cc1O
[1]
  growth inhibition (GI): Non-Toxic
[2]
  growth inhibition (GI): Non-Toxic

## CC(C)CCn1cc(CCCCc2ccc(O)c(O)c2)c2ccccc21
[1]
  growth inhibition (GI): Non-Toxic
[2]
  growth inhibition (GI): Non-Toxic

## Oc1ccc(CCCCc2cccc3ccccc23)cc1O
[1]
  growth inhibition (GI): Non-Toxic
[2]
  growth inhibition (GI): Non-Toxic

## Cn1cc(CCCCc2ccc(O)c(O)c2)c2ccccc21
[1]
  growth inhibition (GI): Non-Toxic
[2]
  growth inhibition (GI): Non-Toxic

## Oc1ccc(CCCCc2ccncc2)cc1O
[1]
  growth inhibition (GI): Non-Toxic
[2]
  growth inhibition (GI): Non-Toxic

## Cc1ccc(CCCCc2ccc(O)c(O)c2)cc1
[1]
  growth inhibition (GI): Non-Toxic
[2]
  growth inhibition (GI): Non-Toxic

## CC(C)(C)c1ccc(C(=O)NCCc2ccc(O)c(O)c2)cc1
[1]
  growth inhibition (GI): Non-Toxic
[2]
  growth inhibition (GI): Non-Toxic

## CC(C)c1ccc(CCCCc2ccc(O)c(O)c2)cc1
[1]
  growth inhibition (GI): Non-Toxic
[2]
  growth inhibition (GI): Non-Toxic

## Oc1ccc(CCCCc2ccco2)cc1O
[1]
  growth inhibition (GI): Non-Toxic
[2]
  growth inhibition (GI): Non-Toxic

## Oc1ccc(CCCCc2c3ccccc3cc3ccccc23)cc1O
[1]
  growth inhibition (GI): Non-Toxic
[2]
  growth inhibition (GI): Non-Toxic

## Nc1ccc(CCCCc2ccc(O)c(O)c2)cc1
[1]
  growth inhibition (GI): Non-Toxic
[2]
  growth inhibition (GI): Non-Toxic

## Oc1ccc(CCCCc2ccccc2)cc1O
[1]
  growth inhibition (GI): Non-Toxic
[2]
  growth inhibition (GI): Non-Toxic

## Oc1ccc(CCCCc2ccc(-c3ccccc3)cc2)cc1O
[1]
  growth inhibition (GI): Non-Toxic
[2]
  growth inhibition (GI): Non-Toxic

## Oc1ccc(CCCCc2ccc(F)cc2)cc1O
[1]
  growth inhibition (GI): Non-Toxic
[2]
  growth inhibition (GI): Non-Toxic
